Measurements published in publication PMC9704493 (RSC Advances, 2022).

Tests used:
[1] = tested on: HCT-116 colorectal carcinoma cells; assay: MTT cell viability assay, HCT-116; assay type: cell-based, human; settings: for Selectivity indices (SI), HCT-116: HCT-116 versus MRC-5 fibroblasts; for GI50: Homo sapiens, HCT-116, 72 h, read-out: GI50 values (M) mean ± SD, HCT-116
In short: (§1)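 Cells were seeded at 3 × 10^3 per well and grown for 24 h at 37 °C/5% CO2. A T0 plate was read at dosing and the others after 72 h. MTT (5 mg mL−1 in PBS) was added for 2.5 h, formazan dissolved in DMSO, and absorbance read at 550 nm. GI50 was interpolated, in triplicate. SI compares MRC-5 with cancer-line activity.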

HCT-116 cells [2] = assay: Clonogenic assay, HCT-116 colony formation; assay type: cell-based, human; settings: 24 h exposure, second group, printed as HCT-116; for colony formation: 10 μM
In short: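 HCT-116 cells (RPMI 1640, 10% FBS, 1% glutamine) were seeded at 400 per well in 6-well plates and left to attach for 24 h. They were given test compound at 5 or 10 μM for 24 h, with medium alone as control. Cells were then washed with cold PBS and grown in fresh medium at 37 °C until control colonies reached ≥50 cells. Colonies were methanol-fixed, stained with 0.05% methylene blue and counted. Survival fraction is % of control, from five independent trials (n = 2 each).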

[3] = tested on: MCF-7 breast cancer cells; assay: MTT cell viability assay, MCF-7; assay type: cell-based, human; settings: for GI50: Homo sapiens, MCF7, 72 h, read-out: GI50 values (M) mean ± SD, MCF-7; for Selectivity indices (SI), MCF-7: MCF-7 versus MRC-5 fibroblasts
In short: as §1

HCT-116 cells [4] = assay: Cell count assay, HCT-116; assay type: cell-based; settings: Homo sapiens, HCT-116, 72 h, read-out: growth inhibition, cell count
In short: (§2)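 Cancer lines were grown in RPMI 1640 with 10% FBS and 1% glutamine at 37 °C/5% CO2, at ≤30 passages. Cells were seeded at 2 × 10^4 per well in 6-well plates and exposed to test compound at 5 or 10 μM for 72 h. Cells were counted by haemocytometer and expressed as % of control (mean ± SD), from 2 independent experiments in triplicate.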

[5] = tested on: caspases 3 and 7 in HCT-116 cells; assay: Caspase-3/7 activity assay, HCT-116; assay type: cell-based, human; settings: HCT-116, 5 and 10 μM, 72 h
In short: (§3)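 Cells kept in log growth (passaged twice weekly, 37 °C/5% CO2, ≤30 passages) were seeded at 3 × 10^3 per well in opaque white 96-well plates and allowed 24 h at 37 °C. Test compound was added at 5 and 10 μM from fresh 10 mM DMSO stocks for 72 h. Homogeneous caspase-3/7 reagent was added and mixed at 300–500 rpm for 30 s. After 30 min at room temperature, fluorescence was read at 499 nm and 521 nm. Experiments were run in triplicate and reported as mean ± SD.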

MRC-5 fibroblasts = assay: MTT cell viability assay, MRC-5 normal fibroblasts; assay type: cell-based, human; settings: for GI50: Homo sapiens, MRC5, 72 h, read-out: GI50 values (M) mean ± SD, MRC-5; for more active against the carcinoma cell lines than MRC-5: selectivity over MRC-5
In short: as §1

[6] = tested on: caspases 3 and 7 in MCF-7 cells; assay: Caspase-3/7 activity assay, MCF-7; assay type: cell-based, human; settings: MCF-7, 5 and 10 μM, 72 h
In short: as §3

MCF-7 cells [7] = assay: Cell count assay, MCF-7; assay type: cell-based; settings: Homo sapiens, MCF7, 72 h, read-out: growth inhibition, cell count
In short: as §2

PARP-1 in HCT-116 cells = assay: Western blot of whole and cleaved PARP, HCT-116; assay type: cell-based, human; settings: HCT-116, 5 and 10 μM, 24 h
In short: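 HCT-116 cells were seeded at 1–2 × 10^6 per dish, attached for 24 h, then exposed to test compound at 5 or 10 μM for 24 h. Lysate protein was measured by Bradford assay, and 50 μg per sample was run on SDS-PAGE and blotted to nitrocellulose. Blots were probed for PARP-1, with GAPDH as loading control, and quantified by densitometry. Data are mean ± SD of three independent experiments, analysed by ANOVA with Dunnett's test.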

MCF-7 cells [8] = assay: Cell cycle assay; assay type: cell-based, human; settings: 24 h; for accumulation of events in G2/M phase: control 11%
In short: (§4)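 Cells were seeded in 10 cm dishes at 7 × 10^5 (control, 24 h) or 4 × 10^5 (48 and 72 h) per dish and left 24 h at 37 °C. They were then treated with test compound at 5 or 10 μM for 24 h. Floating and trypsinised cells were pooled, PBS-washed, held in cold hypotonic fluorochrome solution overnight at 4 °C in the dark, and analysed by flow cytometry (three internal repeats).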

HCT-116 cells [9] = assay: Cell cycle assay; assay type: cell-based, human; settings: HCT-116, 5 and 10 μM, 24 h
In short: as §4

ERK1/2 = assay: Preliminary ERK1/2 inhibition experiments

Row | GI50 [1] [M] | GI50 [3] [M] | Compound | Selectivity indices (SI), HCT-116 [1] | colony formation (HCT-116 cells [2]) | Selectivity indices (SI), MCF-7 [3] | inhibition at 5 µM (HCT-116 cells [4]) [%] | inhibition at 10 µM (HCT-116 cells [4]) [%] | caspase 3 and 7 activation [5] | GI50 (MRC-5 fibroblasts) [M] | more active against the carcinoma cell lines than MRC-5 (MRC-5 fibroblasts) [×] | caspase 3 and 7 activation [6] | inhibition at 10 µM (MCF-7 cells [7]) [%] | also measured
1 | 1.6e-06 ± 2e-07 | 3.9e-06 ± 5e-07 | N#Cc1ccc(-c2csc(NN=Cc3sccc3Br)n2)cc1 [3b′, 2-(2-((3-Bromothiophen-2-yl)methylene)hydrazinyl)-4-(4-cyanophenyl) thiazole] | 12.2 | completely prevented colony formation | 5 | 50 to 55 | 90 to 95 | Significant dose-dependent caspase activation | 1.95e-05 ± 3e-07 | > 5 | Significant dose-dependent caspase activation | – | –
2 | 4.4e-06 ± 3e-07 | 7e-06 ± 3e-07 | N#Cc1ccc(-c2csc(NN=Cc3cc(Br)ccc3O)n2)cc1 [Compound 3h, 2-(2-(5-Bromo-2-hydroxybenzylidene) hydrazinyl)-4-(4-cyanophenyl) thiazole] | 3.6 | – | 2.3 | – | – | – | 1.58e-05 ± 2e-07 | – | – | 65 to 70 | –
3 | 1.6e-06 ± 1e-07 | 1e-06 ± 4e-07 | Cc1cccc(C=NNc2nc(-c3ccc(C#N)cc3)cs2)c1O [Compound 3f, 2-(2-(2-Hydroxy-3-methylbenzylidene) hydrazinyl)-4-(4-cyanophenyl) thiazole] | 10.8 | completely inhibiting colony formation | 17.3 | – | – | Significant dose-dependent caspase activation | 1.73e-05 ± 7e-07 | > 10 | Significant dose-dependent caspase activation | 100 | PARP-1 cleavage (PARP-1 in HCT-116 cells): induces concentration-dependent PARP-1 cleavage; whole PARP expression (PARP-1 in HCT-116 cells): down-regulation of whole PARP; accumulation of events in G2/M phase (MCF-7 cells [8]; MCF-7, 5 μM): 23%; accumulation of events in G2/M phase (MCF-7 cells [8]; MCF-7, 10 μM): 28%; pre-G1 cell populations (MCF-7 cells [8]; MCF-7, 5 and 10 μM): negligible; Pre-G1 events (HCT-116 cells [9]): 5–8%; inhibition of colony formation (HCT-116 cells [2]; 5 μM): completely inhibiting colony formation; ERK1/2 inhibition (ERK1/2): showed ERK1/2 inhibition; inhibition at 5 µM (MCF-7 cells [7]): 55 to 60%; SI over MRC-5 fibroblasts (MRC-5 fibroblasts; cancer cell line not given): > 10
4 | 4.2e-06 ± 1e-06 | 1.7e-06 ± 3e-07 | N#Cc1ccc(-c2csc(NN=Cc3c(F)c(F)c(F)c(F)c3F)n2)cc1 [3a′, 2-(2-((Pentafluorophenyl)methylene)hydrazinyl)-4-(4-cyanophenyl) thiazole] | 2.8 | completely prevented colony formation | 6.8 | – | – | – | 1.16e-05 ± 6e-07 | – | – | 90 to 95 | –
5 | 1.1e-06 ± 5e-07 | 2.54e-05 ± 1.6e-06 | N#Cc1ccc(-c2csc(NN=Cc3c(Cl)cccc3Cl)n2)cc1 [Compound 3n, 2-(2-(2,6-Dichlorobenzylidene)hydrazinyl)-4-(4-cyanophenyl) thiazole] | 11 | – | 0.5 | 50 to 55 | 100 | – | 1.21e-05 ± 4e-07 | – | – | – | –
